Test results published in ChEMBL document CHEMBL1649560, “Beta-lactamase-mediated beta-lactam resistance in Campylobacter species: prevalence of Cj0299 (bla OXA-61) and evidence for a novel beta-Lactamase in C. jejuni” (2009).
Converted amounts (≈) assume the structure as drawn.

Experiments:
Type in all cases: functional
Campylobacter jejuni [1] = experiment: Antibacterial activity against Campylobacter jejuni by NCCLS agar doubling dilution method
Summary of the method: (§1)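 MICs by agar doubling dilution following the NCCLS (CLSI) Campylobacter Working Group procedure, applied to ampicillin- and amoxicillin-resistant isolates from UK chicken flocks (2000–2006). C. jejuni NCTC 11168 and C. coli NCTC 11366 served as control strains. Resistance was called at an ampicillin cutoff of 8 μg/ml. Other agents were judged against Enterobacteriaceae guidelines (BSAC, CLSI).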

Campylobacter coli [2] = experiment: Antibacterial activity against Campylobacter coli by NCCLS agar doubling dilution method; summary of the method: as §1
Campylobacter jejuni [3] = experiment: Antibacterial activity against bla gene-positive and nitrocefin reaction-negative beta-lactamase harboring Campylobacter jejuni NCTC 11168 by NCCLS agar doubling dilution method
Summary of the method: (§2)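 MICs of β-lactams by agar doubling dilution following the NCCLS (CLSI) Campylobacter Working Group procedure, with C. jejuni NCTC 11168 and C. coli NCTC 11366 as controls. Isolates were from UK poultry flocks. β-Lactamase status was set by Cj0299 PCR (281-bp amplimer) and by a nitrocefin colour change of sonicated lysate within 5 min, or within 30 min on repeat.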

Campylobacter jejuni [4] = experiment: Antibacterial activity against Campylobacter jejuni isolate P270 harboring blaOXA-61::cat gene by NCCLS agar doubling dilution method
Campylobacter jejuni [5] = experiment: Antibacterial activity against bla gene-negative and nitrocefin reaction-negative beta-lactamase harboring Campylobacter jejuni isolate P835 by NCCLS agar doubling dilution method; summary of the method: as §2
Campylobacter jejuni [6] = experiment: Antibacterial activity against bla gene-negative and nitrocefin reaction-negative beta-lactamase harboring Campylobacter jejuni isolate P850 by NCCLS agar doubling dilution method; summary of the method: as §2
Campylobacter jejuni [7] = experiment: Antibacterial activity against bla gene-negative and nitrocefin reaction-negative beta-lactamase harboring Campylobacter jejuni isolate P1962 by NCCLS agar doubling dilution method; summary of the method: as §2
Campylobacter jejuni [8] = experiment: Antibacterial activity against bla gene-positive and nitrocefin reaction-positive beta-lactamase harboring Campylobacter jejuni isolate P285 by NCCLS agar doubling dilution method
Summary of the method: (§3)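 MICs by agar doubling dilution per the NCCLS (now CLSI) Campylobacter Working Group method. Isolates came from UK chicken flocks (feces, ceca or farm environment), 2000–2006. C. jejuni NCTC 11168 and C. coli NCTC 11366 served as control strains. The ampicillin resistance cutoff was 8 μg/ml; BSAC/CLSI Enterobacteriaceae guidelines were used for other agents.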

Campylobacter jejuni [9] = experiment: Antibacterial activity against bla gene-positive and nitrocefin reaction-positive beta-lactamase harboring Campylobacter jejuni isolate P286 by NCCLS agar doubling dilution method; summary of the method: as §3
Campylobacter jejuni [10] = experiment: Antibacterial activity against bla gene-positive and nitrocefin reaction-positive beta-lactamase harboring Campylobacter jejuni isolate P305 by NCCLS agar doubling dilution method; summary of the method: as §3
Campylobacter jejuni [11] = experiment: Antibacterial activity against bla gene-positive and nitrocefin reaction-positive beta-lactamase harboring Campylobacter jejuni isolate P316 by NCCLS agar doubling dilution method; summary of the method: as §3
Campylobacter jejuni [12] = experiment: Antibacterial activity against bla gene-positive and nitrocefin reaction-positive beta-lactamase harboring Campylobacter jejuni isolate P338 by NCCLS agar doubling dilution method; summary of the method: as §3
Campylobacter jejuni [13] = experiment: Antibacterial activity against Campylobacter jejuni isolate P338 harboring blaOXA-61::cat gene by NCCLS agar doubling dilution method
Summary of the method: (§4)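 Agar doubling dilution MICs (NCCLS/CLSI Campylobacter Working Group method) against Cj0299-inactivated mutants. Mutants were made by transforming the C. jejuni isolate with pCI and selecting on Mueller-Hinton agar with 10 μg/ml chloramphenicol for 3–5 days. Chromosomal insertion was confirmed by PCR with Cj0299 and cat primers.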

Campylobacter jejuni [14] = experiment: Antibacterial activity against bla gene-positive and nitrocefin reaction-positive beta-lactamase harboring Campylobacter jejuni isolate P790 by NCCLS agar doubling dilution method; summary of the method: as §3
Campylobacter jejuni [15] = experiment: Antibacterial activity against bla gene-positive and nitrocefin reaction-positive beta-lactamase harboring Campylobacter jejuni isolate P1093 by NCCLS agar doubling dilution method; summary of the method: as §2
Campylobacter jejuni [16] = experiment: Antibacterial activity against Campylobacter jejuni isolate P1093 harboring blaOXA-61::cat gene by NCCLS agar doubling dilution method; summary of the method: as §4
Campylobacter jejuni [17] = experiment: Antibacterial activity against bla gene-positive and nitrocefin reaction-positive beta-lactamase harboring Campylobacter jejuni isolate P1618 by NCCLS agar doubling dilution method; summary of the method: as §2
Campylobacter jejuni [18] = experiment: Antibacterial activity against bla gene-positive and nitrocefin reaction-positive beta-lactamase harboring Campylobacter jejuni isolate P1650 by NCCLS agar doubling dilution method; summary of the method: as §2
Campylobacter jejuni [19] = experiment: Antibacterial activity against bla gene-positive and nitrocefin reaction-positive beta-lactamase harboring Campylobacter jejuni isolate P1730 by NCCLS agar doubling dilution method; summary of the method: as §3
Campylobacter jejuni [20] = experiment: Antibacterial activity against bla gene-positive and nitrocefin reaction-negative beta-lactamase harboring Campylobacter jejuni isolate P1698 by NCCLS agar doubling dilution method; summary of the method: as §2
Campylobacter jejuni [21] = experiment: Antibacterial activity against bla gene-positive and nitrocefin reaction-negative beta-lactamase harboring Campylobacter jejuni isolate P1699 by NCCLS agar doubling dilution method; summary of the method: as §2
Campylobacter jejuni [22] = experiment: Antibacterial activity against bla gene-negative and nitrocefin reaction-positive beta-lactamase harboring Campylobacter jejuni isolate P843 by NCCLS agar doubling dilution method; summary of the method: as §2
Campylobacter jejuni [23] = experiment: Antibacterial activity against bla gene-negative and nitrocefin reaction-positive beta-lactamase harboring Campylobacter jejuni isolate P854 by NCCLS agar doubling dilution method; summary of the method: as §2
Campylobacter coli [24] = experiment: Antibacterial activity against bla gene-positive and nitrocefin reaction-positive beta-lactamase harboring Campylobacter coli isolate P321 by NCCLS agar doubling dilution method; summary of the method: as §2
Campylobacter coli [25] = experiment: Antibacterial activity against bla-positive and beta-lactamase-weakly positive Campylobacter coli isolate P1627 by NCCLS agar doubling dilution method; summary of the method: as §3
Campylobacter coli [26] = experiment: Antibacterial activity against bla gene-positive and nitrocefin reaction-positive beta-lactamase harboring Campylobacter coli isolate P1826 by NCCLS agar doubling dilution method; summary of the method: as §2

Cc1onc(-c2ccccc2Cl)c1C(=O)N[C@@H]1C(=O)N2[C@@H]1SC(C)(C)[C@@H]2C(=O)O [CLOXACILLIN]
MIC50 (Campylobacter jejuni [1]): 256 µg/mL (≈ 587 µM)
MIC90 (Campylobacter jejuni [1]): > 256 µg/mL
MIC (Campylobacter coli [2]): 256 µg/mL (≈ 587 µM)
MIC50 (Campylobacter coli [2]): 256 µg/mL (≈ 587 µM)
MIC90 (Campylobacter coli [2]): > 256 µg/mL
MIC (Campylobacter jejuni [3]): 128 µg/mL (≈ 294 µM)
MIC (Campylobacter jejuni [4]): 128 µg/mL (≈ 294 µM)
MIC (Campylobacter jejuni [5]): 256 µg/mL (≈ 587 µM)
MIC (Campylobacter jejuni [6]): 256 µg/mL (≈ 587 µM)
MIC (Campylobacter jejuni [7]): 256 µg/mL (≈ 587 µM)
MIC (Campylobacter jejuni [8]): 256 µg/mL (≈ 587 µM)
MIC (Campylobacter jejuni [9]): 256 µg/mL (≈ 587 µM)
MIC (Campylobacter jejuni [10]): 256 µg/mL (≈ 587 µM)
MIC (Campylobacter jejuni [11]): 256 µg/mL (≈ 587 µM)
MIC (Campylobacter jejuni [12]): 128 µg/mL (≈ 294 µM)
MIC (Campylobacter jejuni [13]): 128 µg/mL (≈ 294 µM)
MIC (Campylobacter jejuni [14]): > 256 µg/mL
MIC (Campylobacter jejuni [15]): 512 µg/mL (≈ 1170 µM)
MIC (Campylobacter jejuni [16]): 256 µg/mL (≈ 587 µM)
MIC (Campylobacter jejuni [17]): 128 µg/mL (≈ 294 µM)
MIC (Campylobacter jejuni [18]): 256 µg/mL (≈ 587 µM)
MIC (Campylobacter jejuni [19]): 256 µg/mL (≈ 587 µM)
MIC (Campylobacter jejuni [20]): 128 µg/mL (≈ 294 µM)
MIC (Campylobacter jejuni [21]): 256 µg/mL (≈ 587 µM)
MIC (Campylobacter jejuni [22]): > 256 µg/mL
MIC (Campylobacter jejuni [23]): 256 µg/mL (≈ 587 µM)
MIC (Campylobacter coli [24]): 256 µg/mL (≈ 587 µM)
MIC (Campylobacter coli [25]): 256 µg/mL (≈ 587 µM)
MIC (Campylobacter coli [26]): 256 µg/mL (≈ 587 µM)
